PLCb3 inh – blocks human PLC-beta3 enzyme activity. 370,000 tested, 0.18% active. inhibition, % at 12.2 µM. Purified PLC-beta3, fluorogenic substrate, fluorescence. Q01970; in the data active = inhibition above about 11%
VIM-2 inh – inhibitors of Pseudomonas aeruginosa VIM-2 metallo-beta-lactamase; inhibition, % at 5.6 µM; 290,000 tested, 0.89% active; purified VIM-2, nitrocefin hydrolysis, epi-absorbance fluorescence;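 active = inhibition above the mean of all tested compounds plus 3 SD, cutoff set per screening run, cut at about 7.5% in these data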;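 note: red hydrolysis product quenches plate fluorescence so inhibitors raise well fluorescence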
IMP-1 inh – blocks Pseudomonas aeruginosa IMP-1 metallo-beta-lactamase | purified IMP-1, nitrocefin hydrolysis, epi-absorbance fluorescence | inhibition, % at 5.6 µM | 290,000 tested, 0.45% active;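 active = inhibition above the mean plus 3 SD of all compounds in the same screening run, cut at about 4.5% in these data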
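Test system: recombinant IMP-1 enzyme, purified / Medium: HEPES buffer pH 7.1 with ZnSO4 and Brij 35 / Doses: single dose, 5.6 µM / Times: 25 °C, 15 min preincubation, 25 min reaction / Detection: Epi-absorbance via hydrolysed-nitrocefin quenching of white-plate fluorescence, 480/530 nm, EDTA stop / Evaluation: percent inhibition from optical density relative to buffer-blank wells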
PvdQ acylase – P. aeruginosa PvdQ acylase inhibition; 340,000 tested, 0.063% active; purified PvdQ acylase, fluorescence plate reader; inhibition, % at 10 µM; in the data active = inhibition above about 30%, passing the limit was not always enough
PLCg1 inh – PLC-gamma1 (human) inhibition, primary screen | AID 720700 | inhibition, % at 12.2 µM | 370,000 tested, 0.84% active | P19174 | purified PLC-gamma1, fluorogenic substrate, fluorescence
PLCg1 ctr – inhibits human PLC-gamma1 in PLC-beta3 counter-screen; shares compounds with PLCg1 inh; 3,300 tested, 3.1% active; inhibition, % at 12.3 µM; purified PLC-gamma1, fluorogenic substrate, fluorescence
PLCbeta3 conf – confirmation of human PLC-beta3 inhibitors | shares compounds with PLCg1 inh | AID 743261 | purified PLC-beta3, fluorogenic substrate fluorescence | inhibition, % at 12.3 µM | 3,300 tested, 1% active; in the data active = inhibition above about 11%
Of the large screens only hits and unclear results are named; the others gave an inactive call (follow-up assays come after a bar, where shown). Only some compounds are listed: those with a hit (about 2% of all), similar ones and a draw of the others. Cut-off read from the data, not from the text of the source, unless noted: active = inhibition above about 9.5%; inactive = the rest.

CN(Cc1cn(-c2ccccc2)nc1-c1cc2ccccc2o1)C(=O)CCC(=O)O	PLCg1 inh 10 | PLCg1 ctr inactive | PLCbeta3 conf inactive
CCOCCCNC(=O)c1cc2c(=O)n3cccc(C)c3nc2n1C	none (no result: VIM-2 inh, IMP-1 inh)
Fc1ccc(-c2cc(-c3nnc4sc(-c5cccs5)nn34)[nH]n2)cc1	none (no result: VIM-2 inh, IMP-1 inh, PvdQ acylase)
CC12C(=O)N(c3ccccc3C(=O)O)C(=O)C1C1C=CC2C1 (stereo unspecified)	none
COc1ccc(NC(=O)Cn2c(C(C)C)nc(C)cc2=O)cc1Cl	PLCg1 inh 10.3 | PLCg1 ctr inactive | PLCbeta3 conf inactive
CCOC(=O)C1(CCCc2ccccc2)CCN(C(=O)C(C)n2cncn2)CC1 (stereo unspecified)	PLCg1 inh 9.5 | PLCg1 ctr inactive | PLCbeta3 conf inactive
CC(C)(C)Nc1scc(-c2ccccc2)[n+]1-c1ccccc1	PLCg1 inh 9.7 | PLCg1 ctr inactive | PLCbeta3 conf inactive
C[C@H](O)[C@@H]1CN2CCc3ccc(N4CCOCC4)cc3[C@@H]2C[C@@H]1N(C)CC1CCCCC1	none (no result: VIM-2 inh, IMP-1 inh, PvdQ acylase)
CC(CC(=O)Nc1ccc(Br)cc1F)S(=O)(=O)c1ccc2c(c1)NC(=O)CO2 (stereo unspecified)	PLCg1 inh 12 | PLCg1 ctr inactive | PLCbeta3 conf inactive
COc1ccc(S(=O)(=O)Nc2ccc3c(c2)CC(=O)N([C@@H](C)CO)C[C@H](C)[C@@H](CN(C)S(=O)(=O)c2ccc(F)cc2)O3)cc1	PLCg1 inh 11 (no result: VIM-2 inh, IMP-1 inh) | PLCg1 ctr inactive | PLCbeta3 conf inactive
COC(=O)Cc1nnn2c1[C@H](C)[C@@H](OC)c1ccc(C(F)(F)F)cc1-2	none (no result: VIM-2 inh, IMP-1 inh, PvdQ acylase)
CC(=O)c1ccc(NC(=O)NC2CCCCN(Cc3cccc(Cl)c3)C2=O)cc1 (stereo unspecified)	PLCg1 inh 11.3 (no result: VIM-2 inh, IMP-1 inh, PvdQ acylase) | PLCg1 ctr inactive | PLCbeta3 conf inactive
O=S1(=O)c2c(cccc2N2CCSCC2)Oc2ccccc2CN1Cc1cn(Cc2cccc(C(F)(F)F)c2)nn1	none (no result: VIM-2 inh, IMP-1 inh, PvdQ acylase)
COCC(=O)Nc1ccc([N+](=O)[O-])cc1OC	none
O=c1c(O)cccc2cc(O)c(O)c(O)c12	IMP-1 inh 7.7, PLCg1 inh 46 | PLCg1 ctr 30 | PLCbeta3 conf inactive
CCOC(=O)CSc1ncnc2c1sc1nc(N3CCOCC3)c3c(c12)CCCC3	none
Cc1ccc(CC(=O)Nc2cccc(C)n2)cc1	none
Cc1cc(OCC(=O)Nc2ccc(CN3CCOCC3)cc2)c2c(C)cc(=O)oc2c1	none
Cc1ccccc1CN1CCCCC(NC(=O)c2ccc(-c3ccccc3)cc2)C1=O (stereo unspecified)	PLCg1 inh 11.9 (no result: VIM-2 inh, IMP-1 inh, PvdQ acylase) | PLCg1 ctr inactive | PLCbeta3 conf inactive
O=C(NCCc1cccs1)Nc1nnc([C@H]2C[C@H](O)[C@@H](CO)O2)s1	PLCg1 inh 11 (no result: VIM-2 inh, IMP-1 inh, PvdQ acylase) | PLCg1 ctr inactive | PLCbeta3 conf inactive
CC(=O)OCCCN1c2ccccc2Nc2nnc(-c3ccccc3)cc21	PLCb3 inh 14 | PLCg1 ctr inactive | PLCbeta3 conf inactive
COc1cccc(/C=C2\CC3(OC(=O)C4CCCC4)CCCN2C3)c1 (stereo unspecified)	none (no result: VIM-2 inh, IMP-1 inh, PvdQ acylase)
Cc1ccc(NC(N)=S)cc1	none
CC(C)N(Cc1nc(-c2ccccc2)no1)C(=O)CN(C)S(=O)(=O)c1ccccc1	PLCg1 inh 9.6 | PLCg1 ctr inactive | PLCbeta3 conf inactive
COc1cc(NC(=S)NN2CCOCC2)cc(OC)c1	none
COCC(=O)Nc1cc([N+](=O)[O-])ccc1OC	PLCg1 inh 13 | PLCg1 ctr inactive | PLCbeta3 conf inactive
Cc1cc(NC(=O)C2CC(c3ccc(Cl)cc3)=NO2)no1 (stereo unspecified)	PLCb3 inh 12 | PLCg1 ctr inactive | PLCbeta3 conf inactive
NC(=O)CSc1nnc(-c2ccccn2)n1Cc1ccco1	none
Cc1ccccc1C(=O)NNC(=O)C(=O)N1CCCCC1	PLCg1 inh 10 | PLCg1 ctr inactive | PLCbeta3 conf inactive
CC1(C(=O)NC2CCCCCCC2)CCC(=O)N1Cc1ccco1 (stereo unspecified)	PLCg1 inh 9.8 | PLCg1 ctr inactive | PLCbeta3 conf inactive
O=C(Cn1c(CO)nc2ccccc21)NCc1ccc2c(c1)OCO2	none
O=S(=O)(NC1CCCCC1N1CCOCC1)c1ccc(Cl)cc1 (stereo unspecified)	PLCg1 inh 12 | PLCg1 ctr inactive | PLCbeta3 conf inactive
COc1ccc(C[N+]2=C(N)NC3=C4CCCCC4n4c(=O)n(-c5ccccc5)c(=O)n4C3C2)c(OC)c1 (stereo unspecified)	none (no result: VIM-2 inh, IMP-1 inh, PvdQ acylase)
